In ChEMBL document CHEMBL4834405, “Structure-Based Design of High-Affinity Macrocyclic FKBP51 Inhibitors” (J Med Chem, 2021):

Key:
[1] = (§1) Selectivity ratio of Kd for displacement of fluorescent tracer 5-(3-(4-((1S,5S,6S)-10-(3,5-dichlorophenylsulfonyl)-2-oxo-3-(pyridin-3-ylmethyl)-3,10-diazabicyclo[4.3.1]decan-5-yl)-1H-1,2,3-triazol-1-yl)propylcarbamoyl)-2-(6-(dimethylamino)-3-(dimethyliminio)-3H-xanthen-9-yl)benzoate from recombinant full length C-terminal FLAG-tagged FJBP12 to Kd for displacement of fluorescent tracer 5-(3-(4-((1S,5S,6S)-10-(3,5-dichlorophenylsulfonyl)-2-oxo-3-(pyridin-3-ylmethyl)-3,10-diazabicyclo[4.3.1]decan-5-yl)-1H-1,2,3-triazol-1-yl)propylcarbamoyl)-2-(6-(dimethylamino)-3-(dimethyliminio)-3H-xanthen-9-yl)benzoate from recombinant full length C-terminal FLAG-tagged FKBP51 (unknown origin)
[2] = target: Peptidyl-prolyl cis-trans isomerase FKBP1B (Homo sapiens, UniProt P68106); assay: (§2) Displacement of fluorescent tracer 5-(3-(4-((1S,5S,6S)-10-(3,5-dichlorophenylsulfonyl)-2-oxo-3-(pyridin-3-ylmethyl)-3,10-diazabicyclo[4.3.1]decan-5-yl)-1H-1,2,3-triazol-1-yl)propylcarbamoyl)-2-(6-(dimethylamino)-3-(dimethyliminio)-3H-xanthen-9-yl)benzoate from recombinant full length C-terminal FLAG-tagged FKBP12.6 (unknown origin) expressed in Escherichia coli BL21 (DE3) cells incubated for 30 mins by fluorescence polarisation competition assay
Peptidyl-prolyl cis-trans isomerase FKBP1B, sequence (P68106 whole entry): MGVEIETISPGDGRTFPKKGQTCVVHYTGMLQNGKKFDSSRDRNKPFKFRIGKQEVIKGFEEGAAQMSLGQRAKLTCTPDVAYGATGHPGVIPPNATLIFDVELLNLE
Method in brief: (§3)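 Competitive FP in 150 mM NaCl, 20 mM HEPES pH 8.0, 0.002% Triton X-100. Ligand 1:1 serially diluted in DMSO and premixed with fluorescent tracer, tracer working solution 11.9 nM (FKBP12.6, 51FK1, 52FK1) or 5.95 nM (FKBP12) before final 10-fold dilution into protein. 30 min at room temperature, read at ex/em 535/590 nm. Weighted SD from at least two independent runs.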

[3] = target: T1, Peptidyl-prolyl cis-trans isomerase FKBP5 (Homo sapiens, UniProt Q13451); assay: as §2, with “FKBP51” for “FKBP12.6”, “competition binding” for “competition”
T1 sequence (Q13451 whole entry): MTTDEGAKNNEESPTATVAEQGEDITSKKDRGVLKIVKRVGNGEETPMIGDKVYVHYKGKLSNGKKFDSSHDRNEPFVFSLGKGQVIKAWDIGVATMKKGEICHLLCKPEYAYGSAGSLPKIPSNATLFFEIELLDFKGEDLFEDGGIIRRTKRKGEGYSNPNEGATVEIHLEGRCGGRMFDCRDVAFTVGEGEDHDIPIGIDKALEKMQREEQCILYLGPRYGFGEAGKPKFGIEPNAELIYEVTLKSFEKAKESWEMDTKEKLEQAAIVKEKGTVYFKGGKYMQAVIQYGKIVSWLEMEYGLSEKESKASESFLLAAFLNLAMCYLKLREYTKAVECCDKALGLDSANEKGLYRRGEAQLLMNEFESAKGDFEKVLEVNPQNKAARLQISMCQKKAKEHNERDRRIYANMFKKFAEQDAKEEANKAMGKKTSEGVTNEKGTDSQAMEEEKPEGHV

[4] = as §1, with “FKBP12.6 (unknown origin)” for “FJBP12”
[5] = as §1, with “FKBP52 (unknown origin)” for “FJBP12”
[6] = target: T2, Peptidyl-prolyl cis-trans isomerase FKBP4 (Homo sapiens, UniProt Q02790); assay: as §2, with “FKBP52” for “FKBP12.6”, “competition binding” for “competition”; method in brief: as §3
T2 sequence (Q02790 whole entry): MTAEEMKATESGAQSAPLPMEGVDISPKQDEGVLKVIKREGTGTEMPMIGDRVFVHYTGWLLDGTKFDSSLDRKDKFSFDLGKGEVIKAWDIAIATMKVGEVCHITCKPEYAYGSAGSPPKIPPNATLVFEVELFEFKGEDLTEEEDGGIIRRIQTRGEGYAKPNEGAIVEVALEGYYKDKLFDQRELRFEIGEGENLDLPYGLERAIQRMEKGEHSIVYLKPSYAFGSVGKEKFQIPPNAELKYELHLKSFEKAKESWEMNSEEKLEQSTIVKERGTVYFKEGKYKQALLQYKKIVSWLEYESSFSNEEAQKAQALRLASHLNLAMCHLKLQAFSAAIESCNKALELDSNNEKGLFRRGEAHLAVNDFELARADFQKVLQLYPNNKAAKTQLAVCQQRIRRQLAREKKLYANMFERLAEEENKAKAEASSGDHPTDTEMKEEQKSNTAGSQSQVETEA

[7] = target: Peptidyl-prolyl cis-trans isomerase FKBP1A (Homo sapiens, UniProt P62942); assay: as §2, with “FKBP12” for “FKBP12.6”, “([…])” for “(DE3)”, “competition binding” for “competition”; method in brief: as §3
Peptidyl-prolyl cis-trans isomerase FKBP1A, sequence (P62942 whole entry, the tested form may be a part): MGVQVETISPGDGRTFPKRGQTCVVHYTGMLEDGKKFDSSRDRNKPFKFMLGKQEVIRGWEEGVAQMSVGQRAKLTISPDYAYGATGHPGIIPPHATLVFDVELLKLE

[8] = target: T3, Peptidyl-prolyl cis-trans isomerase FKBP5 (Homo sapiens) (UniProt Q13451); assay: Binding affinity to FKBP51 FK1 domain (unknown origin) assessed as change in enthalpy by isothermal titration calorimetric analysis
T3 sequence (whole entry): T1 sequence (Q13451 whole entry)
Method in brief: (§4)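 FKBP51 FK1 domain, ITC at 25 °C in 20 mM HEPES pH 8.0, 20 mM NaCl. Standard setup: 10 μM protein in cell with 0.5% DMSO, 100 μM ligand in syringe. Reverse setup for poorly soluble ligand: 10 μM ligand in cell with 5% DMSO, 100 μM protein in syringe. 18 × 2 μL injections, one-site binding fit, triplicates, weighted SD that includes fit errors.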

[9] = target: T1, Peptidyl-prolyl cis-trans isomerase FKBP5; assay: Binding affinity to FKBP51 FK1 domain (unknown origin) assessed as dissociation constant at 25 degreeC by isothermal titration calorimetric analysis; method in brief: as §4
[10] = target: T3, Peptidyl-prolyl cis-trans isomerase FKBP5 (Homo sapiens); assay: Binding affinity to FKBP51 FK1 domain (unknown origin) assessed as gibbs free energy change by isothermal titration calorimetric analysis; method in brief: as §4

Row | SMILES | Selectivity ratio [1] | Kd [2] | Kd [3] | Selectivity ratio [4] | Selectivity ratio [5] | Kd [6] | Kd [7] | deltaH [8] | Kd [9] | deltaG [10]
1 | COc1ccc(CC[C@H]2OC(=O)[C@@H]3CCCCN3C(=O)[C@@H](C3CCCCC3)c3cc(OC)c(c(OC)c3)OCCC(=O)COc3cccc2c3)cc1OC | 7.8 | 0.038 µM | 0.011 µM | 3.4 | 425 | 4.67 µM | 0.086 µM |  |  | 
2 | COc1ccc(CC[C@H]2OC(=O)[C@@H]3CCCCN3C(=O)[C@@H](C3CCCCC3)c3cc(OC)c(c(OC)c3)OCC/C=C\COc3cccc2c3)cc1OC | 6 | 0.495 µM | 0.088 µM | 5.6 | > 114 | > 10 µM | 0.526 µM |  |  | 
3 | COc1ccc(CC[C@H]2OC(=O)[C@@H]3CCCCN3C(=O)[C@@H](C3CCCCC3)c3cc(OC)c(c(OC)c3)OCCCOC/C=C/COc3cccc2c3)cc1OC | 7 | 0.335 µM | 0.084 µM | 3.9 | > 119 | > 10 µM | 0.595 µM |  |  | 
4 | COc1ccc(CC[C@H]2OC(=O)[C@@H]3CCCCN3C(=O)[C@@H](C3CCCCC3)c3cc(OC)c(OC)c(c3)OCCCC(=O)COc3cccc2c3)cc1OC | 2.4 | 0.043 µM | 0.028 µM | 1.5 | 146 | 4.1 µM | 0.066 µM |  |  | 
5 | COc1ccc(CC[C@@H](OC(=O)[C@@H]2CCCCN2C(=O)[C@H](c2cc(OC)c(OC)c(OC)c2)C2CCCCC2)c2cccc(OCC(=O)O)c2)cc1OC |  |  |  |  |  |  |  | -11.2 kcal/mol | 0.0098 µM | -10.9 kcal/mol
6 | COc1ccc(CC[C@H]2OC(=O)[C@@H]3CCCCN3C(=O)[C@@H](C3CCCCC3)c3cc(OC)c(OC)c(c3)OCCOCC(=O)CCOc3cccc2c3)cc1OC | 2.2 | 0.053 µM | 0.028 µM | 1.9 | 138 | 3.88 µM | 0.062 µM |  |  | 
7 | COc1ccc(CC[C@H]2OC(=O)[C@@H]3CCCCN3C(=O)[C@@H](C3CCCCC3)c3cc(OC)c(c(OC)c3)OCCOCCCCOc3cccc2c3)cc1OC | 8 | 0.429 µM | 0.138 µM | 3.1 | > 72 | > 10 µM | 1.11 µM |  |  | 
8 | COc1ccc(CC[C@H]2OC(=O)[C@@H]3CCCCN3C(=O)[C@@H](C3CCCCC3)c3cc(OC)c(OC)c(c3)OCCC(=O)CCOc3cccc2c3)cc1OC | 4.8 | 0.02 µM | 0.008 µM | 2.5 | 175 | 1.4 µM | 0.038 µM |  |  | 
9 | COc1ccc(CC[C@H]2OC(=O)[C@@H]3CCCCN3C(=O)[C@@H](C3CCCCC3)c3cc(OC)c(c(OC)c3)OC/C=C\COc3cccc2c3)cc1OC | 12.2 | 0.658 µM | 0.067 µM | 9.8 | > 149 | > 10 µM | 0.815 µM |  |  | 
10 | COc1ccc(CC[C@H]2OC(=O)[C@@H]3CCCCN3C(=O)[C@@H](C3CCCCC3)c3cc(OC)c(c(OC)c3)OC/C=C/COc3cccc2c3)cc1OC | 8.6 | 0.606 µM | 0.089 µM | 6.8 | > 112 | > 10 µM | 0.768 µM |  |  | 
11 | COc1ccc(CC[C@H]2OC(=O)[C@@H]3CCCCN3C(=O)[C@@H](C3CCCCC3)c3cc(OC)c(OC)c(c3)OC[C@@H](O)[C@H](O)COc3cccc2c3)cc1OC | 4.4 | 0.009 µM | 0.005 µM | 1.8 | 103 | 0.513 µM | 0.022 µM | -11.3 kcal/mol | 0.0069 µM | -11.1 kcal/mol
12 | COc1ccc(CC[C@H]2OC(=O)[C@@H]3CCCCN3C(=O)[C@@H](C3CCCCC3)c3cc(OC)c(OC)c(c3)OCCCCOc3cccc2c3)cc1OC | 3.8 | 0.062 µM | 0.029 µM | 2.1 | 154 | 4.46 µM | 0.113 µM |  |  | 
13 | COc1ccc(CC[C@H]2OC(=O)[C@@H]3CCCCN3C(=O)[C@@H](C3CCCCC3)c3cc(OC)c(OC)c(c3)OCCC(=O)COc3cccc2c3)cc1OC | 4.9 | 0.032 µM | 0.012 µM | 2.7 | 294 | 3.53 µM | 0.059 µM |  |  | 
14 | COc1ccc(CC[C@H]2OC(=O)[C@@H]3CCCCN3C(=O)[C@@H](C3CCCCC3)c3cc(OC)c(OC)c(c3)OCCOC/C=C\COc3cccc2c3)cc1OC | 2.5 | 0.301 µM | 0.137 µM | 2.2 | > 73 | > 10 µM | 0.345 µM |  |  | 
